# A selection: hits, their analogues and other compounds. The true share with any hit is near 4.5%.
# CHO parental Ca: ATP-evoked calcium signal inhibitors, parental CHO, primary screen, counter-screen for OX1R antagonist project, cell-based, fluorescence, Fluo-8 calcium dye. parental CHO-K1, ATP-induced calcium, Fluo-8 fluorescence. inhibition, % at 5.6 µM. AID 463079, 2010. 0.63% of 330,000 active;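 active = inhibition above that plate's mean sample inhibition plus 3 SD, cut at about 26% in these data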;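 note: 0% = ATP-challenged DMSO wells and 100% = DMSO wells without ATP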
#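 Material: parental CHO cells / Compound: single nominal dose of 5.6 µM per compound / Signal: Fluo-8 fluorescence / Replicates: singlicate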
# OX1R antag-1: OX1R (HCRTR1) antagonists, primary screen, fluorescence, CHO/OX1R cells, Fluo-8 calcium, orexin A; Fluo-8 calcium fluorescence; inhibition, % at 5 µM; 0.43% of 330,000 active; AID 434989, 2010;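 active = inhibition above its plate's threshold, mean inhibition of all tested compounds on the plate plus 3 SD, cut at about 37% in these data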;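 note: 0% = orexin A challenge wells and 100% = SB-334867-A antagonist wells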
# Target sequence (O43613 whole entry, looked up): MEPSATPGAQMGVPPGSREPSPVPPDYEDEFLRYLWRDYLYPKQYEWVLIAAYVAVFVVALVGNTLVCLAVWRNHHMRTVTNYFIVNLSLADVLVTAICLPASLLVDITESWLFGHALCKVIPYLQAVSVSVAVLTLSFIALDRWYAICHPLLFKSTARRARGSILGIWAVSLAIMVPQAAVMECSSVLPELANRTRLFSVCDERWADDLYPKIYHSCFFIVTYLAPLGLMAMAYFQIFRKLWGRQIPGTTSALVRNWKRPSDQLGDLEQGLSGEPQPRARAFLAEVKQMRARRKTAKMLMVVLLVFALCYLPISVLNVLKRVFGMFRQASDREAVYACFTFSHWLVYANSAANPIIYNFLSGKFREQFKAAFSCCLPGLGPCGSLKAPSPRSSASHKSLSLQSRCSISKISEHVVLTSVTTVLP
# TAAR1 ag: human TAAR1 agonists, primary screen, Fluo-8 calcium fluorescence, CHO RD-HGA16 cells | Trace amine-associated receptor 1 (Homo sapiens), Q96RJ0 | vehicle wells 0%, saturating PEA agonist 100% | activation, % at 3 µM | 0.99% of 360,000 active | AID 624467, 2012;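 active = activation above the mean activation of all test compounds in the run plus 3 SD, cut at about 38% in these data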
#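 Repeats: no replicates (n 1) | Material: CHO-derived RD-HGA16 cells with stable Gα16 and human TAAR1 | Technique: Kinetic Fluo-8 calcium fluorescence | Schedule: 17-24 h seeding, 75 min 37 °C dye, 30 min RT | Evaluation: % activation from peak over basal fluorescence ratio, DMSO-to-PEA scaled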
# TAAR1 antagonist: human TAAR1 antagonists, primary screen, Fluo-8 calcium fluorescence, CHO RD-HGA16 cells; Trace amine-associated receptor 1 (Homo sapiens), Q96RJ0; antagonist; inhibition, % at 3 µM; 1.5% of 360,000 active; AID 624466, 2012;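 active = inhibition above a per-plate cutoff, the mean inhibition of test compounds on that plate plus 3 SD, cut at about 49% in these data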;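 note: 0% = DMSO plus EC80 beta-PEA response and 100% = DMSO alone without agonist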
#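 Test system – hTAAR1-expressing CHO RD-HGA16 cells, Gα16-coupled · Also added – β-PEA at EC80 concentration, post-compound challenge · Compound – 3 µM, single point · Incubation – dye loading 75 min at 37 °C, then 30 min room temperature · Measured by – Fluo-8 intracellular calcium dye fluorescence, real-time kinetic reads · Benchmarks – vehicle and agonist controls · Replicates – singlicate, one well per test compound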
# OX1R antag-2: antagonists of human orexin 1 receptor (OX1R); OX1R-expressing cells, FRET antagonist read-out; inhibition, % at 6.6 µM; 1.8% of 330,000 active; in the data active = inhibition mostly above about 38%, no sharp cut-off; inactive = mostly below about 40%;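 note: 0% = agonist challenge alone and 100% = reference antagonist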
# GPR7 antagonist: GPR7 receptor antagonists, primary screen, cell-based, fluorescence, single concentration; 1.1% of 290,000 active; Neuropeptides B/W receptor type 1 (Homo sapiens), P48145; GPR7-expressing cells, fluorescence antagonist assay; inhibition, % at 4.4 µM; AID 1861, 2009; in the data active = inhibition above about 16%, passing the limit was not always enough;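 note: cells stimulated with the agonist NPW; 0% = agonist with vehicle and 100% = vehicle without agonist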
# An asterisk follows results filed as active; · = not tested or not shown.
SMILES,CHO parental Ca,OX1R antag-1,TAAR1 ag,TAAR1 antagonist,OX1R antag-2,GPR7 antagonist
NC1=C(Br)C(=O)c2ccccc2C1=O,-12.3,-6.0,1.3,-25.4,71.8*,-5.3
CC(C)CC(NC(=O)c1ccc(Cl)cc1)C(=O)OCC(=O)c1ccc2c(c1)NC(=O)CO2 (stereo unspecified),63.0*,64.7*,0.6,-0.7,42.0,-4.2
O=C(Cc1n[nH]c(=O)[nH]c1=O)N/N=C/c1cccc(Cl)c1,-7.0,-8.1,29.0,8.2,14.1,-4.2
CN1/C(=C\C(=O)c2ccco2)C(C)(C)c2ccccc21,70.9*,21.4,1.8,57.5*,32.6,24.1
CCOC(=O)c1sc(NC(=O)c2ccc(S(=O)(=O)N(C)C)cc2)cc1C,-15.0,5.7,15.3,13.3,57.7*,-1.6
CCCOC(=O)c1cccc(Nc2nc(-c3cccnc3)nc3ccccc23)c1,2.9,3.6,11.0,62.5*,33.6,-12.8
O=C(NCc1ccccc1)[C@@H]1CCCN1C(=O)[C@H]1CCCN1C(=O)c1ccc(F)c(C(F)(F)F)c1,·,·,-0.1,-7.0,·,·
CCC(=O)C(C#N)(c1ccc(OC)c(OC)c1)C(C)C (stereo unspecified),-20.2,-27.7,16.4,10.2,10.2,·
COc1ccc(S(=O)(=O)Nc2ccc(O)c3ccccc23)cc1,-9.5,-14.7,7.0,14.5,42.9*,-9.5
COc1ccc2nc(NC3=NC(C(=O)Nc4ccc(C)cc4)CC(=O)N3)nc(C)c2c1 (stereo unspecified),-7.5,-6.4,·,·,-4.8,-16.0
CCCN1CCCCC(NC(=O)c2ccc(-c3ccccc3)cc2)C1=O (stereo unspecified),·,·,-0.2,-0.5,·,·
Cn1cccc1C(=O)/C(C#N)=C/c1ccc(F)cc1,-12.8,-13.4,4.3,-0.1,8.2,-9.8
Cc1cccc(C)c1OCC(O)CN (stereo unspecified),-13.3,-9.4,41.2*,-16.2,16.6,-11.3
Oc1ccccc1OCc1nc2ccccc2s1,0.7,5.8,2.9,-3.9,6.4,18.9
COc1cc(Nc2ccc(C(=O)O)cc2[N+](=O)[O-])cc(OC)c1,-3.2,-6.6,2.1,-0.2,53.7*,-9.5
Cc1ccc(NC(=O)CCCCCC2NC(=O)NC2C)cc1 (stereo unspecified),2.8,-4.2,·,·,8.2,10.3
O=S(=O)(Nc1c(O)ccc2ccccc12)c1ccccc1,-26.5,5.9,0.4,-27.2,64.3*,·
O=C(NCc1ccccc1)C(c1ccco1)N(C(=O)c1ccccn1)c1ccccc1 (stereo unspecified),-17.3,-6.2,-1.1,-10.4,19.2,-4.0
COc1ccc(NC(=S)N2CCCC(c3nc4ccc(C)cc4[nH]3)C2)cc1 (stereo unspecified),-10.9,-2.7,0.3,-6.8,22.3,-6.0
COc1ccccc1N1CCN(C(=O)c2cc3ccccc3[nH]2)CC1,-12.0,-18.3,8.5,53.3*,2.2,8.1
CCCCCc1ccc2cc(C#N)ccc2n1,·,·,-0.5,-21.2,·,·
COc1cccc(CNC(=O)COc2cc3c(c4oc(=O)cc(C)c24)CCC(C)(C)O3)c1,-3.2,-19.4,1.2,57.8*,31.1,14.2
COC(=O)c1ccc(Cn2c(C)c(C(=O)Nc3cccc(Oc4ccccc4)c3)sc2=O)o1,·,·,11.2,48.7*,·,·
COc1ccc(C(=O)N2CCC(c3ccccc3)CC2)c(OC)c1OC,-15.1,-11.1,7.2,-26.9,27.2,20.4*
O=Nc1c(O)[nH]c2ccc(F)cc12,2.8,0.1,12.4,0.0,14.6,-11.8
SMILES,CHO parental Ca,OX1R antag-1,TAAR1 ag,TAAR1 antagonist,OX1R antag-2,GPR7 antagonist
COc1ccc(CNC(=O)N(C)C[C@@H]2OCc3ccccc3-c3c(n(C)c4ccccc34)C(=O)N([C@@H](C)CO)C[C@@H]2C)cc1,·,·,0.5,-22.3,·,·
O=c1oc2c3c(nn2c2ccccc12)CCCC3,-8.7,31.0,4.3,-1.4,67.3*,5.6
COc1ccccc1NC(=O)N(Cc1cc2cc(OC)c(OC)cc2[nH]c1=O)CC1CCCO1 (stereo unspecified),-31.0,-21.9,2.0,12.1,5.6,-9.8
CCOC(=O)CN1C(=O)/C(=C/c2ccccc2Br)Oc2ccccc21,-6.4,-0.8,5.1,-28.6,2.1,10.3
COC(=O)[C@]12C[C@H](CC(=O)NCc3cccc(C(F)(F)F)c3)C(=O)N(Cc3ccc4c(c3)OCO4)C1=C[C@H](C(C)(C)C)O[C@@H]2C,·,·,0.0,-10.6,·,·
Cc1ccc(C(=O)Nc2ncc([N+](=O)[O-])s2)cc1,12.0,1.6,6.2,12.4,54.2*,14.2
COC(=O)[C@]12C[C@H](CC(=O)NCc3cccs3)C(=O)N(CCC3=CCCCC3)C1=C[C@H](COCc1ccccc1)O[C@@H]2C,·,·,-0.5,-6.3,·,·
CCNC(=O)c1cc2c(c(-c3cccc(-c4ccccc4F)c3)n1)[C@@H](CCO)N(C(=O)CC1CC1)C2,·,·,3.1,5.5,·,·
Cc1c(C(=O)N/N=C/c2ccccc2)sc(=S)n1C,-9.1,28.6,1.6,-9.9,91.5*,1.4
Cc1ccnn1CC(=O)N/N=C/c1ccc([N+](=O)[O-])s1,-13.4,-18.1,2.5,-1.3,51.2*,-18.1
Cc1noc(C)c1COc1cccc(C(=O)OC(C)C(=O)Nc2ccc3c(c2)OCO3)c1 (stereo unspecified),-1.8,-16.4,11.9,13.1,13.1,19.4*
COCCn1nnnc1CN(Cc1cccnc1)Cc1cc2cc(OC)ccc2[nH]c1=O,·,·,3.7,-1.3,·,-10.4
COc1ccccc1NC(=O)COC(=O)c1cc(C)nc2ccccc12,-24.1,20.2,7.3,20.0,43.5*,·
CCN1C(=O)CC(C(=O)Nc2ccc(F)cc2)SC1=Nc1ccc2c(c1)OCO2 (stereo unspecified),-22.0,-13.6,17.0,51.9*,22.7,10.7
COc1cccc(/C=C/C(=O)OCC(=O)c2c[nH]c3ccccc23)c1OC,2.0,-2.5,11.1,54.2*,29.6,4.5
C[C@@H]1CN([C@@H](C)CO)C(=O)CCCn2cc(nn2)CO[C@H]1CN(C)C(=O)Cc1ccccc1,·,·,-0.2,-8.8,·,·
Cc1ccc(C(=O)OCc2nnc(-c3ccccc3)o2)s1,-1.1,-16.9,4.2,-3.7,11.3,·
CC(C)(C)OC(=O)C[C@@H]1C/C=C\C[C@@H](CC(=O)N(CCO)Cc2ccccc2)C(=O)NC[C@H](c2ccccc2)OC1=O,-15.5,12.9,23.1,62.9*,19.3,·
